Test results reported in ChEMBL document CHEMBL1134536, “Nonpeptidic, monocharged, cell permeable ligands for the p56lck SH2 domain” (J Med Chem, 2001).
pEC50, pKd: −log10 of the molar value.

Assays:
[1] = Inhibition of IL-2 production from CD4+T cells; type: functional, cell-based; settings: Homo sapiens, CD4+ T cell
Method in brief: (§1)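 Purified human CD4+ T cells (5 × 10^4/well) in RPMI 1640 with 1% FBS. Compound diluted from DMSO stock, preincubated 1 h at 37 °C. Cells activated with 0.12 ng/well anti-CD3, 100 ng/well anti-CD28 and anti-mouse IgG magnetic beads, then incubated overnight at 37 °C, 5% CO2. Secreted IL-2 in supernatant measured by ELISA.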

Jurkat [2] = test: Inhibition of Ca+2 influx in jurkat T cells; type: functional, cell-based; settings: Homo sapiens
Method in brief: (§2)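 Jurkat cells loaded with 2 μM Fluo-3 AM plus Pluronic F127 for 1 h at room temperature, washed, resuspended in HBSS with 10 mM HEPES pH 7.5. 4 × 10^6 cells per cuvette equilibrated to 37 °C; compound added 80 s before TCR cross-linking with 2 μg mouse anti-human CD3. Cytoplasmic calcium followed by fluorescence over time; EC50 from percent of control fluorescence at six doses.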

[3] = Inhibition of proliferation of CD4+T cells; type: functional, cell-based; settings: Homo sapiens, CD4+ T cell
Method in brief: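 Human CD4+ T cells, 5 × 10^4/well, preincubated with compound for 1 h at 37 °C. Stimulated with anti-CD3, anti-CD28 and anti-mouse IgG beads. Pulsed 48 h after activation with 0.5 μCi/well [3H]-thymidine, incubated a further 18 h at 37 °C, harvested, and incorporated radioactivity counted.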

Homo sapiens = species: Homo sapiens; test: Percent permeated in 3 hours in Caco-2 model; type: ADME, organism-based; settings: caco-2, 3 h
Method in brief: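 Caco-2 monolayers on collagen-coated polycarbonate filters, grown up to 25 days (passages 23–50). Cells equilibrated in HBSS pH 7.4 for 30 min at 37 °C. Drug applied apically at 0.01–0.1 mM final in HBSS at 37 °C, 5% CO2. Basolateral samples taken at intervals; cumulative amount plotted against time. Mannitol used to check monolayer integrity; mass balance >90%; at least triplicates.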

[4] = target: Tyrosine-protein kinase Lck (Homo sapiens, UniProt P06239); test: Binding affinity for p56lck SH2 domain site
Jurkat [5] = test: Percent Inhibition of Ca+2 influx in jurkat T cells at 50 uM concentration; type: functional; settings: Homo sapiens; method in brief: as §2
[6] = Inhibition of IL-2 production in CD4+T cells; type: functional, cell-based; settings: Homo sapiens, CD4+ T cell; method in brief: as §1
Jurkat [7] = test: Percent inhibition of Ca+2 influx in jurkat T cells at 50 uM concentration; type: functional; settings: Homo sapiens; method in brief: as §2

Sequence of Tyrosine-protein kinase Lck (P06239 whole entry, the tested form may be a part): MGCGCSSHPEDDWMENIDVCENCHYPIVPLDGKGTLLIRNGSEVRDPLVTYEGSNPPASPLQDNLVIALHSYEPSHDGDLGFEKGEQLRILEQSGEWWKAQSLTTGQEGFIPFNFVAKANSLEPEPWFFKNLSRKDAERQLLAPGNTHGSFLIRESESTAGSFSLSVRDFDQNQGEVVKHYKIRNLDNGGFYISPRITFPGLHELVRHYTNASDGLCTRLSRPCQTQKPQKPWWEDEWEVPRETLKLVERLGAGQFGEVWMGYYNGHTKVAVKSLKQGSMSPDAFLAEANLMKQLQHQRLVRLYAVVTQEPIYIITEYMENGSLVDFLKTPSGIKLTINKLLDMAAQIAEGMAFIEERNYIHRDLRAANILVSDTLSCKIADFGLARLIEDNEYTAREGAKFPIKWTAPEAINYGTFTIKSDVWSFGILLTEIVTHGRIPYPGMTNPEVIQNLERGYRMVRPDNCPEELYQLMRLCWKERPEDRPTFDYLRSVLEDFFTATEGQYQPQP

pEC50 [1] | pEC50 (Jurkat [2]) | Permeated (Homo sapiens) | pKd [4] | pEC50 [6] | SMILES | pEC50 [3] | inhibition at 50 µM (Jurkat [5]) | inhibition at 50 µM (Jurkat [7])
5.03 | 5.00 | 21% |  |  | COc1ccc(Cn2ccc(C)c(NC(=O)[C@H](Cc3ccc(C(C)(C)C(=O)O)cc3)NC(=O)C(C)(C)c3ccc4ccccc4c3)c2=O)cc1 | 5.06 |  | 
 |  | 1.3% | 4.64 |  | COc1ccc(Cn2cccc(NC(=O)C(Cc3ccc(CC(=O)O)cc3)NC(=O)Cc3cccc4ccccc34)c2=O)cc1 (centres undefined) |  |  | 
 | < 4.00 | 0.3% | 5.89 |  | COc1ccc(Cn2ccc(C)c(NC(=O)C(Cc3ccc(CC(=O)O)cc3)NC(=O)Cc3cccc4ccccc34)c2=O)cc1 (centres undefined) |  |  | 
 |  | 16% |  | 4.95 | COc1ccc(Cn2ccc(C)c(NC(=O)[C@@H](Cc3ccc(C(C)(C)C(=O)O)cc3)NC(=O)C(C)(C)c3ccc4ccccc4c3)c2=O)cc1 | 4.78 | 57% | 29%
 |  | 0.4% | 5.15 |  | COc1ccc(Cn2ccc(C)c(NC(=O)C(Cc3ccc(CC(=O)O)cc3)NC(C)=O)c2=O)cc1 (centres undefined) |  |  | 
 | 4.52 | 0.6% | 6.55 |  | COc1ccc(Cn2ccc(C)c(NC(=O)C(Cc3ccc(C(C)(C)C(=O)O)cc3)NC(=O)Cc3ccc4ccccc4c3)c2=O)cc1 (racemic) |  |  | 
 | < 4.00 | 0.3% |  |  | COc1ccc(CNC(=O)[C@H](CCC(=O)O)NC(=O)[C@H](Cc2ccc(CC(=O)O)cc2)NC(=O)Cc2cccc3ccccc23)cc1 |  |  | 
 | 4.29 | 0.4% | 5.92 |  | COc1ccc(Cn2ccc(C)c(NC(=O)C(Cc3ccc(C(C)(C)C(=O)O)cc3)NC(=O)Cc3cccc4ccccc34)c2=O)cc1 (racemic) |  |  | 
